In ChEMBL document CHEMBL1156246 (J Med Chem, 2009):
Active and inactive are the calls of the source. No cut-off for these calls is given here.

Legend:
Mus musculus [1] = assay: Anticonvulsant activity in ip dosed albino mouse assessed as protection against subcutaneous metrazole-induced seizures; type: functional, organism-based
Outline: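 Male albino Carworth Farms No. 1 mice, dosed intraperitoneally; subcutaneous metrazol seizure model run by previously reported methods under the NIH Anticonvulsant Screening Program; protection against seizures scored.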

Rattus norvegicus [2] = assay: Anticonvulsant activity in po dosed Sprague-Dawley rat assessed as protection against subcutaneous metrazole-induced seizures; type: functional, organism-based
Outline: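 Male albino Sprague-Dawley rats, oral dosing; subcutaneous metrazol seizure test by previously reported methods within the NIH Anticonvulsant Screening Program.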

[3] = Neurotoxicity in ip dosed albino mouse by rotarod test; type: toxicity, organism-based; settings: in vivo
Mus musculus [4] = assay: Anticonvulsant activity in ip dosed albino mouse assessed as protection against 6 Hz electric shock-induced seizures; type: functional
Outline: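 6 Hz psychomotor seizure test in mice dosed ip, with stimulation at 32 mA.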

Mus musculus [5] = assay: Anticonvulsant activity in ip dosed albino mouse assessed as protection against maximal electroshock-induced seizures; type: functional
Outline: (§1)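 Male rodents screened through the NIH Anticonvulsant Screening Program: albino Carworth Farms No. 1 mice given compound ip, albino Sprague-Dawley rats given compound po. Maximal electroshock test: tonic hindlimb seizures were induced by corneal electrical stimulation. ED50 is given in mg/kg.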

Rattus norvegicus [6] = assay: Anticonvulsant activity in po dosed Sprague-Dawley rat assessed as protection against maximal electroshock-induced seizures; type: functional; outline: as §1
[7] = Neurotoxicity in po dosed Sprague-Dawley rat by rotarod test; type: toxicity, organism-based; settings: in vivo
Rattus norvegicus [8] = assay: Neurotoxicity in po dosed Sprague-Dawley rat assessed as time of peak effect by rotarod test; type: toxicity, organism-based; settings: in vivo
Mus musculus [9] = assay: Neurotoxicity in ip dosed albino mouse assessed as time of peak effect by rotarod test; type: toxicity, organism-based; settings: in vivo
Mus musculus [10] = assay: Anticonvulsant activity against maximal electroshock-induced seizures in ip dosed albino mouse assessed as time of peak effect; type: functional
Rattus norvegicus [11] = assay: Anticonvulsant activity against maximal electroshock-induced seizures in po dosed Sprague-Dawley rat assessed as time of peak effect; type: functional
[12] = target: Dihydropyrimidinase-related protein 2 (Mus musculus) (UniProt O08553); assay: Binding affinity to CRMP2 in ICR mouse brain […] at 5 uM by Western blot analysis in presence of rhodamine-containing 4-(3-azidopropylcarbamoyl)-2-(3,6-bis(dimethylamino)xanthylium-9-yl)benzoate; type: tissue-based
[13] = target: Dihydropyrimidinase-related protein 2 (Mus musculus) (UniProt O08553); assay: Binding affinity to CRMP2 in ICR mouse brain […] at 5 uM by Western blot analysis in presence of rhodamine-containing 4-(3,6,9,12-tetraoxapentadec-14-ynylcarbamoyl)-2-(3,6-bis(dimethylamino)xanthylium-9-yl)benzoate; type: tissue-based
Outline: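 Soluble brain proteome from male 2-month ICR mice was Dounce-homogenized in 50 mM HEPES pH 7.4. It was spun at 1200 × g for 12 min, then at 100,000 × g for 1 h at 4 °C, and exchanged into pH 8.0 HEPES. Aliquots (2.0 mg/mL protein) got 5 μM agent for 30 min at RT. Click reaction used rhodamine-alkyne 50 μM, TCEP 1 mM, TBTA 200 μM, CuSO4 1 mM, 1 h RT. Read-out: SDS-PAGE, in-gel fluorescence (ex 555/em 580 nm).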

Rattus norvegicus [14] = assay: Protective index, ratio of TD50 for po dosed Sprague-Dawley rat to ED50 for protection against maximal electroshock-induced seizures in po dosed Sprague-Dawley rat; type: functional
Mus musculus [15] = assay: Protective index, ratio of TD50 for ip dosed albino mouse to ED50 for protection against maximal electroshock-induced seizures in ip dosed albino mouse; type: functional
[16] = target: Dihydropyrimidinase-related protein 2 (Mus musculus) (UniProt O08553); assay: Binding affinity to CRMP2 in ICR mouse brain […] at 5 uM by mass spectrometry in presence of rhodamine-containing 4-(3-azidopropylcarbamoyl)-2-(3,6-bis(dimethylamino)xanthylium-9-yl)benzoate; type: tissue-based
Outline: (§2)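 Brain soluble fraction from male 2-month ICR mice was Dounce-homogenized in 50 mM HEPES pH 7.4 and spun at 1200 × g then 100,000 × g at 4 °C. The fraction was exchanged into HEPES pH 8.0 at 2.0 mg/mL, treated with agent (5 μM, 30 min, room temperature), then clicked to rhodamine-azide (50 μM) with TCEP 1 mM, TBTA 200 μM and CuSO4 1 mM for 1 h. After SDS-PAGE, the ~62 kDa band was trypsin-digested, iTRAQ-labelled and analysed by LC-MS/MS.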

[17] = target: Dihydropyrimidinase-related protein 2 (Mus musculus) (UniProt O08553); assay: Binding affinity to CRMP2 in ICR mouse brain […] at 5 uM by in-gel tryptic digestion analysis in presence of rhodamine-containing 4-(3-azidopropylcarbamoyl)-2-(3,6-bis(dimethylamino)xanthylium-9-yl)benzoate; type: tissue-based; outline: as §2
Mus musculus [18] = assay: Anticonvulsant activity against 6 Hz electric shock-induced seizures in ip dosed albino mouse assessed as time of peak effect; type: functional

Row | Compound | Activity (Mus musculus [1]) | Activity (Rattus norvegicus [2]) | TD50 [3] [mg/kg] | ED50 (Mus musculus [4]) [mg/kg] | ED50 (Mus musculus [5]) [mg/kg] | ED50 (Rattus norvegicus [6]) [mg/kg] | TD50 [7] [mg/kg] | Time (Rattus norvegicus [8]) [h] | Time (Mus musculus [9]) [h] | Time (Mus musculus [10]) [h] | Time (Rattus norvegicus [11]) [h] | Activity [12] | Activity [13] | Ratio TD50/ED50 (Rattus norvegicus [14]) | Ratio TD50/ED50 (Mus musculus [15]) | Activity [16] | Activity [17] | Time (Mus musculus [18]) [h]
1 | C#CCOC[C@H](NC(C)=O)C(=O)NCc1ccccc1 | inactive | inactive | > 300 | > 30 | > 300 | 30 | > 30 | – | – | – | – | – | – | – | – | – | – | –
2 | CCCC(CCC)C(=O)[O-].[Na+] [VALPROATE SODIUM] | inactive | inactive | – | – | 270 | – | – | 0.5 | 0.25 | 0.25 | 0.5 | – | – | – | – | – | – | –
3 | C#Cc1ccc(CNC(=O)[C@H](COCCN=C=S)NC(C)=O)cc1 | inactive | inactive | – | – | – | – | – | – | – | – | – | inactive | – | – | – | – | – | –
4 | C#Cc1ccc(CNC(=O)[C@@H](COC)NC(C)=O)cc1 | inactive | inactive | 10 | – | 3 | – | < 30 | 0.5 | 0.5 | 0.5 | – | – | – | – | – | – | – | –
5 | C#Cc1ccc(CNC(=O)[C@H](COC)NC(C)=O)cc1 | inactive | inactive | 300 | – | > 300 | – | – | – | 0.5 | 0.5 | – | – | – | – | – | – | – | –
6 | CC(=O)N[C@H](COCCN=C=S)C(=O)NCc1ccccc1 | inactive | inactive | 30 | – | > 300 | < 30 | > 30 | 4 | – | 0.5 | 4 | – | – | – | – | – | – | –
7 | CC(=O)N[C@H](COCCN=[N+]=[N-])C(=O)NCc1ccc(N=C=S)cc1 | inactive | inactive | 100 | – | 100 | – | – | – | 0.5 | 4 | – | – | Active | – | – | – | – | –
8 | C#Cc1ccc(CNC(=O)[C@@H](COCCN=C=S)NC(C)=O)cc1 | inactive | inactive | – | – | – | – | – | – | – | – | – | inactive | – | – | – | – | – | –
9 | CC(=O)N[C@H](CO)C(=O)NCc1ccc(N=C=S)cc1 | inactive | inactive | 47 | – | 24 | 4.2 | > 250 | – | 0.25 | 0.5 | 4 | – | – | >59 | 2 | – | – | –
10 | CC(=O)N[C@@H](COCCN=C=S)C(=O)NCc1ccccc1 | inactive | inactive | 30 | – | > 300 | < 30 | – | – | 0.5 | 0.5 | 4 | – | – | – | – | – | – | –
11 | C#CCOC[C@@H](NC(C)=O)C(=O)NCc1ccc(N=C=S)cc1 | inactive | inactive | 110 | 53 | 45 | > 30 | > 30 | – | 0.25 | 1 | – | Active | – | – | 2.4 | Active | Active | 0.5
12 | C#CCOC[C@@H](NC(C)=O)C(=O)NCc1ccccc1 | inactive | inactive | 59 | 29 | 16 | 7.9 | > 500 | – | 0.25 | 0.25 | 0.5 | – | – | >63 | 3.7 | – | – | 0.5
13 | CC(=O)N[C@@H](COCCN=[N+]=[N-])C(=O)NCc1ccc(N=C=S)cc1 | inactive | inactive | 300 | – | 100 | – | – | – | – | 0.25 | – | – | Active | – | – | – | – | –
14 | CC(=O)N[C@H](COCCN=[N+]=[N-])C(=O)NCc1ccccc1 | inactive | inactive | 100 | 44 | 100 | > 40 | > 30 | – | 4 | 4 | 0.25 | – | – | – | – | – | – | 0.5
15 | COC[C@@H](NC(C)=O)C(=O)NCc1ccccc1 [LACOSAMIDE] | inactive | inactive | – | 10 | – | 4.2 | > 250 | 0.5 | 0.25 | 0.5 | 0.5 | – | – | – | – | – | – | –
16 | C#CCOC[C@H](NC(C)=O)C(=O)NCc1ccc(N=C=S)cc1 | inactive | inactive | > 300 | – | > 300 | – | – | – | – | – | – | Active | – | – | – | Active | Active | –
17 | CC(=O)N[C@@H](CO)C(=O)NCc1ccc(N=C=S)cc1 | inactive | inactive | 30 | – | 100 | 180 | > 30 | – | – | – | – | – | – | – | – | – | – | –
18 | CCC1(c2ccccc2)C(=O)NC(=O)NC1=O [PHENOBARBITAL] | inactive | inactive | – | – | 22 | 9.1 | – | 0.5 | 0.5 | 1 | 5 | – | – | – | – | – | – | –
19 | CC(=O)N[C@@H](COCCN=[N+]=[N-])C(=O)NCc1ccccc1 | inactive | inactive | > 300 | – | > 300 | – | – | – | – | – | – | – | – | – | – | – | – | –
